Compounds with a hit are over-represented: about 2.3% of the library has one in this group of screens.
NS3 helicase inh: inhibitors of HCV NS3 helicase, primary screen, biochemical, Cy5 molecular beacon fluorescence; Hepatitis C virus NS3 helicase; NS3 helicase DNA unwinding; inhibition, % at 10.9 µM; 290,000 compounds, 0.56% hits;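 active means inhibition above the mean of all tested compounds plus 3 SD, set per campaign, cut at about 35% in these data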;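 further: 0% = DMSO wells and 100% = thioflavine S control wells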
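Measured by: Cy5 fluorescence, 0 and 60 min reads / Assay system: NS3 helicase fragment of HCV / Control set: low DMSO, high thioflavine S at 110 µM / Times: 1 h reaction at 25 °C, ATP-initiated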
GPR7 antag: GPR7 receptor antagonists, primary screen, cell-based, fluorescence, single concentration; Neuropeptides B/W receptor type 1 (Homo sapiens), P48145; GPR7-expressing cells, fluorescence antagonist assay; inhibition, % at 4.4 µM; 290,000 compounds, 1.1% hits; AID 1861, 2009; in the data active means inhibition above about 16%, passing the limit was not always enough;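 further: cells stimulated with the agonist NPW; 0% = agonist with vehicle and 100% = vehicle without agonist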
Target sequence (P48145 whole entry, looked up): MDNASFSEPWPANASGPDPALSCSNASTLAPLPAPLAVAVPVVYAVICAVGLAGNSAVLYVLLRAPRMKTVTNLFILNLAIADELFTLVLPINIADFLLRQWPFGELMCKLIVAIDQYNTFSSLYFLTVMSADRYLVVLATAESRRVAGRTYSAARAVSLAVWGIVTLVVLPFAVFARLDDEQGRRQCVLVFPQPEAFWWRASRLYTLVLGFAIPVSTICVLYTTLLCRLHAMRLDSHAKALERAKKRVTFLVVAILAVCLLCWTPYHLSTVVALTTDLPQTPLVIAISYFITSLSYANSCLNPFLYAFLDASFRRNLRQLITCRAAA
EBV gp42 block: Epstein-Barr virus gp42 inhibitors, primary screen, biochemical, uHTS, fluorescence polarization; Glycoprotein 42 (Epstein-Barr virus (strain AG876)), Q1HVG2; Fluorescence polarization binding assay, mP read-out; AID 1085, 2008; inhibition, % (tested at 21.74 µM); 220,000 compounds, 0.42% hits; in the data active means inhibition above about 50%
Target sequence (Q1HVG2 whole entry, looked up): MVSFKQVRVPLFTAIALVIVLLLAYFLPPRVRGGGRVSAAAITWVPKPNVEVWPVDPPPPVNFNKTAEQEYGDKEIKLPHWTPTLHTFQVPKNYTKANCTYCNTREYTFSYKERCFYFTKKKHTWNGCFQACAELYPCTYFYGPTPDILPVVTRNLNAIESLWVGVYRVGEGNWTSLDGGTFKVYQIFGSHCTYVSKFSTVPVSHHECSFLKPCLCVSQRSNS
HCV core dimer: inhibitors of HCV core protein dimerization, primary screen, biochemical, TR-FRET, high-throughput; TR-FRET GST/Flag-core106 dimerization, 1536-well; inhibition, % at 5 µM; 300,000 compounds, 0.33% hits; AID 1899, 2009;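 active means inhibition above the mean of all tested compounds plus 3 SD, set per screening campaign, cut at about 45% in these data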
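Assay system – GST-tagged and Flag-tagged HCV core protein residues 1-106 · Quantity – core106 proteins, GST 13.5 nM and Flag 17 nM · Benchmarks – unlabelled core106 and no-GST-core106 wells · Read-out basis – percent inhibition of core106 dimerization signal · Detection – time-resolved FRET, ex 340 nm, em 617 and 671 nm · Schedule – 4 h at 22.5 °C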
EBNA-1 inhibitor: EBNA-1 DNA-binding inhibitors, primary screen, biochemical, fluorescence polarization; inhibition, % at 14.8 µM; 300,000 compounds, 0.34% hits; in the data active means inhibition above about 28%
ZTA counter: blocks Epstein-Barr virus ZTA, an EBNA-1 counter-screen; inhibition, % at 11 µM; 320,000 compounds, 0.15% hits; P03206; ZTA-DNA binding, fluorescence polarization; in the data active means inhibition above about 33%
EBNA-1 inh conf: EBNA-1 DNA-binding inhibitors, retest, confirmation, biochemical, fluorescence polarization, triplicate; inhibition, % at 14.8 µM; Recombinant EBNA-1 DBD, Cy5-DNA fluorescence polarization; shares compounds with EBNA-1 inhibitor; 830 compounds, 35% hits;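 active means mean inhibition across replicates above a set limit taken from the earlier primary screen, cut at about 28% in these data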;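 further: plate controls were EBNA-1 protein with DMSO for no effect and wells lacking EBNA-1 for full effect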
ZTA DNA inh trip: EBV Zta DNA binding inhibitors, counter-screen for EBNA-1 inhibitor project, biochemical, fluorescence polarization, triplicate | shares compounds with EBNA-1 inhibitor | inhibition, % at 11.1 µM | Zta-ZRE DNA binding, Cy5 fluorescence polarization | 830 tested, under 10 active;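 active means mean inhibition over triplicates above a set limit taken from the primary EBNA-1 screen, cut at about 37% in these data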;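 further: purified full length Zta protein with Cy5 labeled ZRE DNA probe; 0% = Zta with DMSO and 100% = wells lacking Zta protein; inhibitors lower polarization by freeing the labeled DNA probe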
The depositor's hits bear a star; . = not tested or not shown.

SMILES	NS3 helicase inh	GPR7 antag	EBV gp42 block	HCV core dimer	EBNA-1 inhibitor	ZTA counter	EBNA-1 inh conf	ZTA DNA inh trip
O=C1/C(=C\c2ccco2)SC(=S)N1Cc1ccccc1	25.8	-17.0	4.2	5.7	2.9	5.6	.	.
CCN(c1ccc(F)cc1)S(=O)(=O)c1cccc2nsnc12	5.4	-2.1	.	1.7	-2.3	-1.0	.	.
CCOC(=O)c1oc2ccccc2c1NC(=O)c1ccc(S(=O)(=O)N(C)C)cc1	-7.5	-0.8	0.7	2.5	47.5*	-6.8	52.0*	6.4
CC(C)C(=O)Nc1ccc(C(=O)NNC(=O)CCCOc2ccc(Cl)cc2Cl)cc1	-2.1	3.0	-22.1	0.2	35.9*	-7.6	15.2	9.8
COc1ccc(C(=O)Nc2ccccc2C(=O)NC(Cc2ccc(O)cc2)C(=O)NNC(=O)c2ccccc2)cc1 (centres undefined)	-1.9	-15.4	-9.9	2.9	82.4*	-16.3	-8.5	-10.1
Cc1ccccc1OCc1nc(-c2ccc(NC(=O)c3ccc4c(c3)OCO4)cc2)no1	-7.1	-13.8	0.9	16.9	28.8*	4.4	39.0*	25.1
CCOc1ccc(NC(=O)CCC(=O)NNC(=O)COc2ccc(C)cc2)cc1	18.7	10.5	6.2	3.6	19.2	26.5	.	.
Cc1ccc(C23CC4CC(CC(CN)(C4)C2)C3)cc1	-21.3	7.4	4.9	.	.	.	.	.
Cc1ccc(C2=NS(=O)(=O)N(C)C(C(=O)Nc3cc(C)n(CC(=O)N4CCCCC4)n3)=C2)cc1	2.2	-4.3	.	2.6	-10.0	12.4	.	.
CN(C)S(=O)(=O)c1ccc(C(=O)OC2CCOC2=O)cc1 (centres undefined)	22.1	-0.4	.	-11.6	-16.4	4.5	.	.
CN=C1SC(CC(=O)Nc2c(C)cccc2C)C(=O)N1/N=C/c1cccs1 (centres undefined)	-16.9	-4.6	-9.6	7.0	35.6*	4.3	5.2	-4.9
COc1ccc(/C=C/C(=O)NC(=S)Nc2ccc(S(N)(=O)=O)cc2)cc1	-8.8	-12.3	-10.0	-2.9	32.5*	31.3	39.3*	37.1*
CCc1cccc(OCC(=O)Nc2ccc(S(=O)(=O)Nc3ccccn3)cc2)c1	8.1	-10.2	-9.7	5.1	-2.8	5.3	.	.
Cc1nnc(NC(=O)CSc2ncnc3scc(-c4ccccc4)c23)s1	1.0	-3.6	-14.7	5.4	34.0*	13.4	29.1*	-6.7
COc1ccc(CCC(C)N2CCC(CO)(Cc3ccccc3)CC2)cc1 (centres undefined)	9.6	15.9	.	0.6	-7.9	-23.9	.	.
Cc1ccc(C(C)C)cc1OCCCCN1CCCC1	-11.0	-6.8	-12.6	-9.0	3.5	-10.8	.	.
CC[n+]1c(/C=C/c2ccc(N(C)C)cc2)ccc2ccccc21	-9.3	6.7	-56.4	-56.5	3.6	10.9	.	.
CC(=O)Nc1ccc(N2CC(C)(C)C2=O)cc1	9.2	-2.7	-2.2	-2.1	-17.0	-16.9	.	.
Cc1ccc2c(c1)[nH]c1c(=O)n(Cc3ccco3)cnc12	4.7	-4.7	-4.5	0.1	69.6*	14.7	37.4*	0.3
CCCC(c1nnnn1C(C)(C)CC)N1CCN(C(=O)c2ccco2)CC1 (centres undefined)	-2.5	-0.9	.	3.3	11.5	8.3	.	.
CC(=O)CCc1c(C)nc2ccc(C(=O)O)cc2c1Cl	2.4	-1.9	-12.0	-11.2	31.3*	7.7	-12.6	-22.0
COc1cccc(NC(=O)[C@H](CC(C)C)NC(=O)[C@@H]2Cc3ccccc3CN2)c1	-18.6	18.0	.	-1.5	-15.1	-4.1	.	.
CCCCNC(=O)Cn1c(=O)c2c(ncn2CC)n(Cc2ccccc2)c1=O	-3.0	-21.5	.	8.1	-2.9	-3.9	.	.
CCOc1ccc(NC(=O)c2ccc(C#CC(C)(C)O)cc2)cc1	10.0	5.0	-8.6	1.5	30.2*	9.2	12.4	1.4
CN(Cc1ccccc1)S(=O)(=O)c1ccc(Cl)c(C(=O)NCc2ccc3c(c2)OCO3)c1	-3.8	-8.9	-3.9	7.2	37.3*	10.0	-7.8	4.2
SMILES	NS3 helicase inh	GPR7 antag	EBV gp42 block	HCV core dimer	EBNA-1 inhibitor	ZTA counter	EBNA-1 inh conf	ZTA DNA inh trip
COCCOC(=O)c1c(C)oc2ccc(OCc3cc(C(=O)OC)oc3C)cc12	-13.2	-15.1	3.6	7.0	2.5	-3.1	.	.
O=C(CCn1c(=O)oc2ccccc21)Nc1cccc(Cl)c1	6.9	5.4	2.1	8.0	36.3*	25.5	2.1	-2.2
O=C(CSc1nc2ccccc2c(=O)n1-c1ccccc1)c1cccc([N+](=O)[O-])c1	.	.	.	13.7	32.1*	6.1	26.8	-0.1
Cc1cccc(C)c1OCC(=O)NNC(=O)CNC(=O)c1ccc(OC(F)F)cc1	.	.	.	.	.	-1.6	.	.
CC(=O)Nc1ccc(NC(=O)CSc2ccc(-c3ccc4c(c3)OCO4)nn2)cc1	10.2	-5.2	-17.4	-5.3	49.0*	6.5	24.1	2.8
O=C1N=C(N2CCN(c3ccccc3)CC2)S/C1=C\c1cn[nH]c1-c1ccccc1	6.1	-8.0	-13.5	10.2	138.2*	2.3	33.8*	3.0
CO/N=C(/c1nonc1N)N1CCN(c2ccc([N+](=O)[O-])cc2)CC1	-4.3	1.4	-5.0	-3.4	33.3*	-2.9	7.4	1.0
Cc1ccc(OCC(=O)Nc2ccc(S(=O)(=O)Nc3ccccn3)cc2)cc1C	-0.8	-12.0	-16.4	5.7	42.8*	-1.1	-1.3	10.7
Cc1cc(C)c(S(=O)(=O)NC(CC(=O)O)c2cccc([N+](=O)[O-])c2)c(C)c1 (centres undefined)	8.2	-1.3	-8.9	-0.8	4.0	-10.4	.	.
CC(=O)c1ccc(NC(=O)CSc2ccc(-c3ccc4c(c3)OCO4)nn2)cc1	0.3	2.1	-13.1	-13.9	5.3	9.3	.	.
CCOC(=O)c1ccc(NC(=O)c2cccc(S(=O)(=O)N3c4ccccc4CC3C)c2)s1 (centres undefined)	-26.0	2.6	1.7	13.8	40.1*	-13.2	10.4	-1.1
COc1ccc(/C=C/C(=O)c2cc(F)ccc2OC(=O)c2ccccc2)cc1OC	-27.3	30.2	.	7.8	1.5	-3.4	.	.

Screening data: PubChem BioAssay, several laboratories
